Measured values as given in ChEMBL document CHEMBL3585272, “Syntheses and Antibacterial Activity of N-Acylated Ciprofloxacin Derivatives Based on the Trimethyl Lock” (ACS Med Chem Lett, 2015).
Values after ≈ are worked out from the molar mass of the structure shown.

Legend:
Micrococcus luteus [1] = assay: Antibacterial activity against Micrococcus luteus ATCC 10240 at 0.1 mM incubated for 24 hrs at 37 degC by agar diffusion assay; assay type: functional; details: ATCC 10240, 24 h, read-out: DIZ
Procedure, shortened: (§1)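 Agar well diffusion. 50 μL of a 0.1 mM solution in 1:9 DMSO/MeOH was added to 9 mm wells in Standard I nutrient agar or Mueller Hinton II agar. Plates were incubated at 37 °C for 24 h, or 44 h for M. vaccae, then inhibition zones were read. Unclear zones were scored separately.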

Mycolicibacterium vaccae [2] = assay: Antibacterial activity against Mycobacterium vaccae IMET10670 at 0.1 mM incubated for 44 hrs at 37 degC by agar diffusion assay; assay type: functional; details: IMET10670, 44 h, read-out: DIZ; procedure, shortened: as §1
Acinetobacter baumannii [3] = assay: Antibacterial activity against Acinetobacter baumannii ATCC 17961 at 0.1 mM incubated for 24 hrs at 37 degC by agar diffusion assay; assay type: functional; details: ATCC 17961, 24 h, read-out: DIZ; procedure, shortened: as §1
Pseudomonas aeruginosa [4] = assay: Antibacterial activity against wild type Pseudomonas aeruginosa K799 at 0.1 mM incubated for 24 hrs at 37 degC by agar diffusion assay; assay type: functional; details: K799, 24 h, read-out: DIZ; procedure, shortened: as §1
Pseudomonas aeruginosa [5] = assay: Antibacterial activity against Pseudomonas aeruginosa K799/61 at 0.1 mM incubated for 24 hrs at 37 degC by agar diffusion assay; assay type: functional; details: K799/61, 24 h, read-out: DIZ; procedure, shortened: as §1
Escherichia coli [6] = assay: Antibacterial activity against Escherichia coli X580 at 0.1 mM incubated for 24 hrs at 37 degC by agar diffusion assay; assay type: functional; details: X580, 24 h, read-out: DIZ; procedure, shortened: as §1
Escherichia coli [7] = assay: Antibacterial activity against Escherichia coli DC0 at 0.1 mM incubated for 24 hrs at 37 degC by agar diffusion assay; assay type: functional; details: DC0, 24 h, read-out: DIZ; procedure, shortened: as §1
Escherichia coli [8] = assay: Antibacterial activity against Escherichia coli DC2 at 0.1 mM incubated for 24 hrs at 37 degC by agar diffusion assay; assay type: functional; details: DC2, 24 h, read-out: DIZ; procedure, shortened: as §1
Acinetobacter baumannii [9] = assay: Antibacterial activity against Acinetobacter baumannii ATCC 17961 assessed as unclear inhibition zone or inhibition zone with many colonies at 0.1 mM incubated for 24 hrs at 37 degC by agar diffusion assay; assay type: functional; details: ATCC 17961, 24 h, read-out: DIZ; procedure, shortened: as §1
Pseudomonas aeruginosa [10] = assay: Antibacterial activity against wild type Pseudomonas aeruginosa K799 assessed as unclear inhibition zone or inhibition zone with many colonies at 0.1 mM incubated for 24 hrs at 37 degC by agar diffusion assay; assay type: functional; details: K799, 24 h, read-out: DIZ; procedure, shortened: as §1
Pseudomonas aeruginosa [11] = assay: Antibacterial activity against Pseudomonas aeruginosa K799/61 assessed as unclear inhibition zone or inhibition zone with many colonies at 0.1 mM incubated for 24 hrs at 37 degC by agar diffusion assay; assay type: functional; details: K799/61, 24 h, read-out: DIZ; procedure, shortened: as §1
Escherichia coli [12] = assay: Antibacterial activity against Escherichia coli X580 assessed as unclear inhibition zone or inhibition zone with many colonies at 0.1 mM incubated for 24 hrs at 37 degC by agar diffusion assay; assay type: functional; details: X580, 24 h, read-out: DIZ; procedure, shortened: as §1
Escherichia coli [13] = assay: Antibacterial activity against Escherichia coli DC0 assessed as unclear inhibition zone or inhibition zone with many colonies at 0.1 mM incubated for 24 hrs at 37 degC by agar diffusion assay; assay type: functional; details: DC0, 24 h, read-out: DIZ; procedure, shortened: as §1
Bacillus subtilis [14] = assay: Antibacterial activity against Bacillus subtilis ATCC 6633 by broth microdilution method; assay type: functional
Procedure, shortened: (§2)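 Broth microdilution in Mueller-Hinton broth No.2 (MHII) following CLSI guidelines. The MIC (μM) was read by visual end point. Each compound was tested in triplicate.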

Staphylococcus aureus [15] = assay: Antibacterial activity against Staphylococcus aureus SG511 by broth microdilution method; assay type: functional; procedure, shortened: as §2
Micrococcus luteus [16] = assay: Antibacterial activity against Micrococcus luteus ATCC 10240 by broth microdilution method; assay type: functional; procedure, shortened: as §2
Mycolicibacterium vaccae [17] = assay: Antibacterial activity against Mycobacterium vaccae IMET10670 by broth microdilution method; assay type: functional; procedure, shortened: as §2
Acinetobacter baumannii [18] = assay: Antibacterial activity against Acinetobacter baumannii ATCC 17961 by broth microdilution method; assay type: functional; procedure, shortened: as §2
Pseudomonas aeruginosa [19] = assay: Antibacterial activity against wild type Pseudomonas aeruginosa K799 by broth microdilution method; assay type: functional; procedure, shortened: as §2
Pseudomonas aeruginosa [20] = assay: Antibacterial activity against Pseudomonas aeruginosa K799/61 by broth microdilution method; assay type: functional; procedure, shortened: as §2
Escherichia coli [21] = assay: Antibacterial activity against Escherichia coli DC0 by broth microdilution method; assay type: functional; procedure, shortened: as §2
Escherichia coli [22] = assay: Antibacterial activity against Escherichia coli DC2 by broth microdilution method; assay type: functional; procedure, shortened: as §2
Bacillus subtilis [23] = assay: Antibacterial activity against Bacillus subtilis ATCC 6633 at 0.1 mM incubated for 24 hrs at 37 degC by agar diffusion assay; assay type: functional; details: ATCC 6633, 24 h, read-out: DIZ; procedure, shortened: as §1
Staphylococcus aureus [24] = assay: Antibacterial activity against Staphylococcus aureus SG511 at 0.1 mM incubated for 24 hrs at 37 degC by agar diffusion assay; assay type: functional; details: SG511, 24 h, read-out: DIZ; procedure, shortened: as §1
Mycolicibacterium vaccae [25] = assay: Antibacterial activity against Mycobacterium vaccae IMET10670 assessed as unclear inhibition zone or inhibition zone with many colonies at 0.1 mM incubated for 44 hrs at 37 degC by agar diffusion assay; assay type: functional; details: IMET10670, 44 h, read-out: DIZ; procedure, shortened: as §1
[26] = Retention time of the compound in presence of methyl mercaptoacetate in CH3CN/PBS solution at 37 degC incubated for 3 hrs by HPLC method; assay type: physicochemical; details: buffer

Row | SMILES | zone of inhibition at 100 µM (Micrococcus luteus [1]) [mm] | zone of inhibition at 100 µM (Mycolicibacterium vaccae [2]) [mm] | zone of inhibition at 100 µM (Acinetobacter baumannii [3]) [mm] | zone of inhibition at 100 µM (Pseudomonas aeruginosa [4]) [mm] | zone of inhibition at 100 µM (Pseudomonas aeruginosa [5]) [mm] | zone of inhibition at 100 µM (Escherichia coli [6]) [mm] | zone of inhibition at 100 µM (Escherichia coli [7]) [mm] | zone of inhibition at 100 µM (Escherichia coli [8]) [mm] | zone of inhibition at 100 µM (Acinetobacter baumannii [9]) [mm] | MIC (Bacillus subtilis [14]) [µM] | MIC (Staphylococcus aureus [15]) [µM] | MIC (Micrococcus luteus [16]) [µM] | MIC (Mycolicibacterium vaccae [17]) [µM] | MIC (Acinetobacter baumannii [18]) [µM] | MIC (Pseudomonas aeruginosa [19]) [µM] | MIC (Pseudomonas aeruginosa [20]) [µM] | MIC (Escherichia coli [21]) [µM] | MIC (Escherichia coli [22]) [µM] | zone of inhibition at 100 µM (Bacillus subtilis [23]) [mm] | zone of inhibition at 100 µM (Staphylococcus aureus [24]) [mm] | also measured
1 | CC1=C(Br)C(=O)C(C(C)(C)CC(=O)N2CCN(c3cc4c(cc3F)c(=O)c(C(=O)O)cn4C3CC3)CC2)=C(C)C1=O | 19 | 37 | 18 | 29 | 29 | 33 | 17 | 24 | 23 | < 0.05 | 0.1 (≈ 0.0628 µg/mL) | 1.56 (≈ 0.98 µg/mL) | 2 (≈ 1.26 µg/mL) | 0.78 (≈ 0.49 µg/mL) | 5 (≈ 3.14 µg/mL) | 2.5 (≈ 1.57 µg/mL) | 12.5 (≈ 7.86 µg/mL) | 8.33 (≈ 5.24 µg/mL) | 35 | 25 | zone of inhibition at 100 µM (Pseudomonas aeruginosa [10]): 35 mm; zone of inhibition at 100 µM (Pseudomonas aeruginosa [11]): 38 mm; zone of inhibition at 100 µM (Escherichia coli [12]): 40 mm; zone of inhibition at 100 µM (Escherichia coli [13]): 21 mm
2 | CC1=C(N)C(=O)C(C(C)(C)CC(=O)N2CCN(c3cc4c(cc3F)c(=O)c(C(=O)O)cn4C3CC3)CC2)=C(C)C1=O | 17 | 24 | 24 | 22 | 31 | 31 | 16 | 23 | 30 | < 0.05 | < 0.05 | 12.5 (≈ 7.06 µg/mL) | 2 (≈ 1.13 µg/mL) | 0.6 (≈ 0.339 µg/mL) | 2.5 (≈ 1.41 µg/mL) | 5 (≈ 2.82 µg/mL) | 25 (≈ 14.1 µg/mL) | 12.5 (≈ 7.06 µg/mL) | 36 | 31 | zone of inhibition at 100 µM (Mycolicibacterium vaccae [25]): 30 mm; zone of inhibition at 100 µM (Pseudomonas aeruginosa [10]): 32 mm; zone of inhibition at 100 µM (Pseudomonas aeruginosa [11]): 35 mm; zone of inhibition at 100 µM (Escherichia coli [12]): 37 mm; zone of inhibition at 100 µM (Escherichia coli [13]): 23 mm
3 | CC1=C(N)C(=O)C(C(C)(C)CC(=O)O)=C(C)C1=O | 0 | 0 | 0 | 0 | 0 | 0 | 0 | 0 | – | – | – | – | – | – | – | – | – | – | 0 | 0 | –
4 | CC1=CC(=O)C(C(C)(C)CC(=O)N2CCN(c3cc4c(cc3F)c(=O)c(C(=O)O)cn4C3CC3)CC2)=C(C)C1=O | 28 | 32 | 26 | 41 | 35 | 32 | 21 | 27 | 32 | < 0.05 | < 0.05 | 0.2 (≈ 0.11 µg/mL) | 0.5 (≈ 0.275 µg/mL) | 0.39 (≈ 0.214 µg/mL) | 1.25 (≈ 0.687 µg/mL) | 2.5 (≈ 1.37 µg/mL) | 12.5 (≈ 6.87 µg/mL) | 6.25 (≈ 3.43 µg/mL) | 39 | 33 | zone of inhibition at 100 µM (Mycolicibacterium vaccae [25]): 42 mm; zone of inhibition at 100 µM (Pseudomonas aeruginosa [11]): 42 mm; zone of inhibition at 100 µM (Escherichia coli [12]): 40 mm; zone of inhibition at 100 µM (Escherichia coli [13]): 29 mm
5 | CC1=CC(=O)C(C(C)(C)CC(=O)O)=C(C)C1=O | 0 | 0 | 0 | 0 | 0 | 0 | 0 | 0 | – | 50 (≈ 11.8 µg/mL) | > 100 | 50 (≈ 11.8 µg/mL) | 80 (≈ 18.9 µg/mL) | > 100 | > 100 | > 100 | > 100 | > 100 | 0 | 0 | –
6 | CC(C)(C)CC(=O)N1CCN(c2cc3c(cc2F)c(=O)c(C(=O)O)cn3C2CC2)CC1 | – | – | – | – | – | – | – | – | – | < 0.05 | 0.4 (≈ 0.172 µg/mL) | 12.5 (≈ 5.37 µg/mL) | 2 (≈ 0.859 µg/mL) | 25 (≈ 10.7 µg/mL) | > 100 | > 100 | > 100 | 100 (≈ 42.9 µg/mL) | – | – | –
7 | CC1=CC(=O)C(C(C)(C)CC(=O)N2CCN(c3ccccc3)CC2)=C(C)C1=O | – | – | – | – | – | – | – | – | – | – | – | – | – | – | – | – | – | – | – | – | Retention_time [26]: 11.1 min
8 | COC(=O)CSc1c(C)c(O)c(C)c2c1OC(=O)CC2(C)C | – | – | – | – | – | – | – | – | – | – | – | – | – | – | – | – | – | – | – | – | Retention_time [26]: 9.2 min
9 | CC(C)(C)OC(=O)N1CCN(c2cc3c(cc2F)c(=O)c(C(=O)O)cn3C2CC2)CC1 | – | – | – | – | – | – | – | – | – | < 0.05 | 0.4 (≈ 0.173 µg/mL) | > 100 | 2 (≈ 0.863 µg/mL) | > 100 | > 100 | > 100 | > 100 | > 100 | – | – | –
10 | c1ccc(N2CCNCC2)cc1 [PHENYLPIPERAZINE] | – | – | – | – | – | – | – | – | – | – | – | – | – | – | – | – | – | – | – | – | Retention_time [26]: 8.5 min
